# Results gathered from unrelated publications.
# Lines come from different studies, so protocols differ.
# Target: Dual specificity mitogen-activated protein kinase kinase 4 (MAP2K4, Homo sapiens, UniProt P45985)
# One construct used (P45985 1-399): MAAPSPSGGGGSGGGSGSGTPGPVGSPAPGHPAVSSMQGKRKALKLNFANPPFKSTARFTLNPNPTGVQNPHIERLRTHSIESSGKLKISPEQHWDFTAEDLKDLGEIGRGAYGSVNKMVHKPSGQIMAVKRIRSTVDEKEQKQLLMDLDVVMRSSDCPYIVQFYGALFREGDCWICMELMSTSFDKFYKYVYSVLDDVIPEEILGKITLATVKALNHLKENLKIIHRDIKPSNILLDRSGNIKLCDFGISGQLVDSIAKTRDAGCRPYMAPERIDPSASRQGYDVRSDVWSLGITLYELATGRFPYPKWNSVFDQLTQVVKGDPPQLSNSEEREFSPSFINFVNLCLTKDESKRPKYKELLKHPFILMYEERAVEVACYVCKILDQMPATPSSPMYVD
Compound,observed,technique,tested at,remaining binding [%]
O=C1CCc2cc(Nc3cc(OC4CCOCC4)c([N+](=O)[O-])cc3Cl)ccc2N1,cell-free assay,competition with immobilised ligand,1 µM,100
N[C@H]1CCN(c2nccc(-c3cnn4ncccc34)n2)C1,binding,,1 µM,86
Cc1cc(C)c(-n2ccn3nc(-c4cccnc4)cc23)cc1NC(=O)c1cc(C#N)cc(S(F)(F)(F)(F)F)c1,cell-free assay,competition with immobilised ligand,0.1 µM,74.7
CCN1CCN(Cc2ccc(C(=O)Nc3ccc(C)c(Oc4ccc5c(c4)CC(=O)N5)c3)cc2C(F)(F)F)CC1,binding,competition with immobilised ligand,1 µM,100
Nc1ncc2c(n1)-c1c([nH]c3ccc(C#CC4CC4)cc13)CCCC2,binding,competition with immobilised ligand,1 µM,24
C=CC(=O)N1CCC(C(=O)NCC(=O)N2CCN(c3nc(-c4cnc(N)nc4C(F)F)nc(N4CCOCC4)n3)CC2)CC1,binding,competition with immobilised ligand,1 µM,100
O=C(NCC1CCOCC1)c1n[nH]cc1NC(=O)c1c(F)cccc1F,binding,competition with immobilised ligand,1 µM,68
CC1CCCN1c1nccc(-c2cnn3ncccc23)n1 (centres unmarked),binding,,1 µM,100
O=C(NCCCN1CCOCC1)c1ccc(Nc2nccc(-c3cc4ccccc4s3)n2)cc1,binding,competition with immobilised ligand,1 µM,69
CN(C)c1nccc(-c2cnn3ncccc23)n1,binding,,1 µM,81
CNC(=O)[C@@H]1CC[C@@H](n2c(-c3ccc4cnccc4c3)nc3ccc(C(=O)NCc4cccc(C(N)=O)c4)cc32)C1,binding,competition with immobilised ligand,1 µM,100
CS(=O)(=O)N1CCCC(NC(=O)[C@H](CCC2CCCCC2)NC(=O)c2ccc(CNC(=O)c3cnc4ccccn34)cc2)C1 (some centres unmarked),cell-free assay,competition with immobilised ligand,0.1 µM,100
COc1cnc(Nc2cccc(S(N)(=O)=O)c2)nc1N1CCN(c2ccccc2)CC1,binding,competition with immobilised ligand,1 µM,99
CCC(=O)N[C@@H]1CC[C@H](C(=O)N(C)c2ccc(-c3nc4ccccc4o3)cc2)C1,cell-free assay,competition with immobilised ligand,1 µM,100
Cc1cnn2ncc(-c3ccnc(N(C)C)n3)c2c1,binding,,1 µM,100
CO[C@H]1CC[C@H](CNc2ccc(S(=O)(=O)NC(=O)c3ccc(N4CCN(CC5=C(c6ccc(Cl)cc6)CC(C)(C)CC5)CC4)cc3Oc3cnc4[nH]ccc4c3)cc2[N+](=O)[O-])CC1,cell-free assay,competition with immobilised ligand,1 µM,98
c1cnn2ncc(-c3ccnc(N4CCC45COC5)n3)c2c1,binding,,1 µM,62
CC1=C(C#N)C(c2ccc3c(c2)c(NC(=O)c2ccccc2C)nn3C)C(C#N)=C(C)N1,cell-free assay,competition with immobilised ligand,1 µM,79
O=C(c1ccc(Nc2nccc(-c3cc4ccccc4s3)n2)cc1)N1CCC(N2CCCC2)CC1,binding,competition with immobilised ligand,1 µM,78
F[C@@H]1CCN(c2nccc(-c3cnn4ncccc34)n2)C1,binding,,1 µM,100
